Reference: ChEMBL document CHEMBL1154697, “Design, synthesis and docking studies of new furobenzopyranones and pyranobenzopyranones as photoreagent towards DNA and as antimicrobial agents” (2010)

How the values were obtained:
Assay type in all cases: functional
Bacillus subtilis [1] = assay: Antimicrobial activity against Bacillus subtilis pretreated 3 hrs before UV photosensitization measured after overnight reincubation under dark condition by agar plate disc diffusion method
Method in brief: (§1)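 B. subtilis 18 h broth culture (0.02 ml) mixed into 10 ml liquefied nutrient agar (beef extract, peptone, K2HPO4, agar). Each dish carries a DMF disc and a xanthotoxin disc (10 mg/ml DMF). Test plates kept dark at 37 °C for 3 h for diffusion, then uncovered and exposed to 365 nm UV for 20 min. A duplicate plate left unirradiated in the incubator overnight. Inhibition zones measured.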

Bacillus subtilis [2] = assay: Antimicrobial activity against 20 mins UV photosensitized Bacillus subtilis measured after overnight reincubation under dark condition by agar plate disc diffusion method; method in brief: as §1
Staphylococcus aureus = assay: Antibacterial activity against Staphylococcus aureus at 50 mg/mL after 48 hrs by agar plate disc diffusion method; conditions: read-out: IZ
Method in brief: (§2)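 Discs placed on nutrient agar plates (15 ml agar seeded with 0.2 mL of 18 h liquid culture of each organism); plates incubated 37 °C for 48 h, inhibition zone diameter read in mm around each disc. DMF-impregnated discs as solvent control; tetracycline (antibacterial) and amphotericin B (antifungal) references run concurrently.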

Escherichia coli = assay: Antibacterial activity against Escherichia coli at 50 mg/mL after 48 hrs by agar plate disc diffusion method; conditions: read-out: IZ; method in brief: as §2
Candida albicans = assay: Antifungal activity against Candida albicans at 50 mg/mL after 48 hrs by agar plate disc diffusion method; conditions: read-out: IZ; method in brief: as §2

With `Cc1c(C(=O)NNC(=S)NCc2ccccc2)c(=O)oc2ccc3c(-c4ccccc4)cc(=O)oc3c12` the “inhibition zone (IZ)” value (Bacillus subtilis [1]) was 18 millimeter, the “inhibition zone (IZ)” value (Bacillus subtilis [2]) was 22 millimeter and the zone of inhibition at 50000 µg/mL (Staphylococcus aureus) was 30 mm. For the same compound, the zone of inhibition at 50000 µg/mL (Escherichia coli) was 20 mm.
`COc1c2occc2c(OC)c2c(C)c(C(=O)NNC(=S)NCc3ccccc3)c(=O)oc12` was tested, and the “inhibition zone (IZ)” value (Bacillus subtilis [1]) was 10 millimeter and the “inhibition zone (IZ)” value (Bacillus subtilis [2]) was 12 millimeter.
With `COc1c2occc2c(OC)c2c(C)c(-c3nnc(S)n3Cc3ccccc3)c(=O)oc12` the “inhibition zone (IZ)” value (Bacillus subtilis [2]) was 11 millimeter.
With `Cc1c(-c2nnc(S)n2Cc2ccccc2)c(=O)oc2ccc3c(-c4ccccc4)cc(=O)oc3c12` the “inhibition zone (IZ)” value (Bacillus subtilis [2]) was 12 millimeter.
With `COc1c2occc2c(OC)c2c(C)c(C(=O)NN)c(=O)oc12` the “inhibition zone (IZ)” value (Bacillus subtilis [1]) was 12 millimeter, the “inhibition zone (IZ)” value (Bacillus subtilis [2]) was 14 millimeter and the zone of inhibition at 50000 µg/mL (Escherichia coli) was 18 mm.
With `C[C@@H]1[C@H](O)[C@@H](C)/C=C/C=C/C=C/C=C/C=C/C=C/C=C/[C@H](O[C@@H]2O[C@H](C)[C@@H](O)[C@H](N)[C@@H]2O)C[C@@H]2O[C@](O)(C[C@@H](O)C[C@@H](O)[C@H](O)CC[C@@H](O)C[C@@H](O)CC(=O)O[C@H]1C)C[C@H](O)[C@H]2C(=O)O` [AMPHOTERICIN B] the zone of inhibition at 50000 µg/mL (Candida albicans) was 30 mm.
In the case of `COc1c2occc2cc2ccc(=O)oc12` [METHOXSALEN], the “inhibition zone (IZ)” value (Bacillus subtilis [2]) is reported as 12 millimeter.
With `CN(C)[C@@H]1C(O)=C(C(N)=O)C(=O)[C@@]2(O)C(O)=C3C(=O)c4c(O)cccc4[C@@](C)(O)[C@H]3C[C@@H]12` [TETRACYCLINE] the “inhibition zone (IZ)” value (Bacillus subtilis [1]) was 30 millimeter, the zone of inhibition at 50000 µg/mL (Staphylococcus aureus) was 36 mm and the zone of inhibition at 50000 µg/mL (Escherichia coli) was 34 mm.
